# Reference: ChEMBL document CHEMBL3751743, “Synthesis and anti-cancer screening of novel heterocyclic-(2H)-1,2,3-triazoles as potential anti-cancer agents” (Medchemcomm, 2015)
# Legend:
# [1] = Cytotoxicity against human Hs578T cells assessed as reduction of cell viability after 48 hrs by calcein-AM-based fluorescence analysis; format: functional; details: Hs-578T
# Method in brief: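 Cells seeded at 3,000 per well in DMEM with 10% FBS and left overnight at 37 °C. A range of compound concentrations or vehicle was then added for 48 h. Cells were washed with DPBS pH 7.4 and loaded with 2 μM calcein-AM for 30 min at 25 °C. Fluorescence read at ex 490/em 520 nm; viability is given relative to untreated control (100%). Mean ± s.d.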
# [2] = Cytotoxicity against human UACC62 cells after 48 hrs by SRB assay; format: functional; details: UACC-62, 48 h
# Method in brief: (§1)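 NCI-60 five-dose screen. Compounds dissolved in DMSO/H2O and tested at five 10-fold dilutions (10^-4 to 10^-8 M) for 48 h. Growth read by sulforhodamine B optical density at time zero and after 48 h of exposure to compound or vehicle. Percent growth calculated against control. GI50 is the molar concentration giving 50% reduction in net cell growth relative to cell number on day 0.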
# [3] = tested on: U-251; assay: Cytotoxicity against human U251 cells after 48 hrs by SRB assay; format: functional; details: U-251, 48 h; method in brief: as §1
# [4] = tested on: MDA-MB-231; assay: Cytotoxicity against human MDA-MB-231 cells after 48 hrs by SRB assay; format: functional; details: MDA-MB-231, 48 h
# Method in brief: (§2)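 NCI-60 five-dose screen: compounds dissolved in DMSO/H2O, tested at five 10-fold dilutions (10^-4 to 10^-8 M) for 48 h. Growth measured by sulforhodamine B optical density at time zero and after 48 h drug or vehicle exposure. Percentage growth calculated relative to control. GI50 is the molar concentration giving 50% reduction in net cell growth versus day-0 cell numbers.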
# [5] = Cytotoxicity against human OVCAR5 cells after 48 hrs by SRB assay; format: functional; details: OVCAR-5, 48 h; method in brief: as §2
# [6] = tested on: NCI-H226; assay: Cytotoxicity against human NCI-H226 cells after 48 hrs by SRB assay; format: functional; details: NCI-H226, 48 h; method in brief: as §2
# [7] = Cytotoxicity against human LOXIMVI cells after 48 hrs by SRB assay; format: functional; details: LOX IMVI; method in brief: as §2
# [8] = Cytotoxicity against human SNB75 cells after 48 hrs by SRB assay; format: functional; details: SNB-75, 48 h; method in brief: as §2
# [9] = Cytotoxicity against human SF268 cells after 48 hrs by SRB assay; format: functional; details: SF-268, 48 h; method in brief: as §2
# [10] = Cytotoxicity against human OVCAR4 cells after 48 hrs by SRB assay; format: functional; details: OVCAR-4, 48 h; method in brief: as §2
# [11] = Cytotoxicity against human HCT15 cells after 48 hrs by SRB assay; format: functional; details: HCT-15, 48 h; method in brief: as §2
# [12] = tested on: HT-29; assay: Cytotoxicity against human HT-29 cells after 48 hrs by SRB assay; format: functional; details: HT-29, 48 h; method in brief: as §2
# [13] = Cytotoxicity against human MOLT4 cells after 48 hrs by SRB assay; format: functional; details: MOLT-4, 48 h; method in brief: as §2
# [14] = Cytotoxicity against human SNB19 cells after 48 hrs by SRB assay; format: functional; details: SNB-19, 48 h; method in brief: as §2
# [15] = Cytotoxicity against human RPMI8226 cells after 48 hrs by SRB assay; format: functional; details: RPMI-8226, 48 h; method in brief: as §2
# [16] = Cytotoxicity against human SF295 cells after 48 hrs by SRB assay; format: functional; details: SF-295, 48 h; method in brief: as §2
# [17] = tested on: M14; assay: Cytotoxicity against human M14 cells after 48 hrs by SRB assay; format: functional; details: M14, 48 h; method in brief: as §2
# [18] = Cytotoxicity against human COLO205 cells after 48 hrs by SRB assay; format: functional; details: COLO 205, 48 h; method in brief: as §2
# [19] = Cytotoxicity against human BT549 cells after 48 hrs by SRB assay; format: functional; details: BT-549, 48 h; method in brief: as §2
# [20] = tested on: NCI-H460; assay: Cytotoxicity against human NCI-H460 cells after 48 hrs by SRB assay; format: functional; details: NCI-H460, 48 h; method in brief: as §2
# [21] = tested on: MDA-MB-468; assay: Cytotoxicity against human MDA-MB-468 cells after 48 hrs by SRB assay; format: functional; details: MDA-MB-468, 48 h; method in brief: as §2
# [22] = Cytotoxicity against human DU145 cells after 48 hrs by SRB assay; format: functional; details: DU-145, 48 h; method in brief: as §2
# [23] = tested on: SR; assay: Cytotoxicity against human SR cells after 48 hrs by SRB assay; format: functional; method in brief: as §2
# [24] = tested on: NCI-H23; assay: Cytotoxicity against human NCI-H23 cells after 48 hrs by SRB assay; format: functional; details: NCI-H23, 48 h; method in brief: as §2
# [25] = tested on: 786-0; assay: Cytotoxicity against human 786-0 cells after 48 hrs by SRB assay; format: functional; details: 786-0, 48 h; method in brief: as §2
# [26] = molecular target: Tubulin (Sus scrofa, UniProt P02554+P02550); assay: Inhibition of porcine brain tubulin polymerization by spectrophotometric analysis
# Method in brief: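 Tubulin at 4 mg/mL in cold 80 mM PIPES pH 6.9 with 2 mM MgCl2, 0.5 mM EGTA, GTP and 10% glycerol. Compound (added as 10x stock in 50% DMSO) or DMSO was preincubated 2 min at 37 °C in a prewarmed plate. Cold tubulin was then added, and polymerization at 37 °C was followed by A340 over time. Dose-response, mean ± s.d., n=3.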
# [27] = tested on: K562; assay: Cytotoxicity against human K562 cells after 48 hrs by SRB assay; format: functional; details: K562, 48 h; method in brief: as §2
# [28] = tested on: MDA-MB-435; assay: Cytotoxicity against human MDA-MB-435 cells after 48 hrs by SRB assay; format: functional; details: MDA-MB-435, 48 h; method in brief: as §2
# [29] = Cytotoxicity against human HOP92 cells after 48 hrs by SRB assay; format: functional; details: HOP-92, 48 h; method in brief: as §2
# [30] = Cytotoxicity against human UACC257 cells after 48 hrs by SRB assay; format: functional; details: UACC-257, 48 h; method in brief: as §1
# [31] = Cytotoxicity against human HCT116 cells after 48 hrs by SRB assay; format: functional; details: HCT-116, 48 h; method in brief: as §2
# [32] = tested on: T47D; assay: Cytotoxicity against human T47D cells after 48 hrs by SRB assay; format: functional; method in brief: as §1
# [33] = Cytotoxicity against human HL-60(TB) cells after 48 hrs by SRB assay; format: functional; details: HL-60, 48 h; method in brief: as §2
# [34] = tested on: MCF7; assay: Cytotoxicity against human MCF7 cells after 48 hrs by SRB assay; format: functional; details: MCF7, 48 h; method in brief: as §2
# [35] = Cytotoxicity against human TK10 cells after 48 hrs by SRB assay; format: functional; details: TK-10, 48 h; method in brief: as §1
# [36] = Cytotoxicity against human OVCAR8 cells after 48 hrs by SRB assay; format: functional; details: OVCAR-8, 48 h; method in brief: as §2
# [37] = tested on: NCI-H522; assay: Cytotoxicity against human NCI-H522 cells after 48 hrs by SRB assay; format: functional; details: NCI-H522, 48 h; method in brief: as §2
# [38] = Cytotoxicity against human SKOV3 cells after 48 hrs by SRB assay; format: functional; details: SK-OV-3, 48 h; method in brief: as §2
# [39] = Cytotoxicity against human SW620 cells after 48 hrs by SRB assay; format: functional; details: SW-620, 48 h; method in brief: as §2
# [40] = tested on: SK-MEL-2; assay: Cytotoxicity against human SK-MEL-2 cells after 48 hrs by SRB assay; format: functional; details: SK-MEL-2, 48 h; method in brief: as §2
# [41] = Cytotoxicity against human SF539 cells after 48 hrs by SRB assay; format: functional; details: SF-539, 48 h; method in brief: as §2
# [42] = tested on: SN12C; assay: Cytotoxicity against human SN12C cells after 48 hrs by SRB assay; format: functional; method in brief: as §2
# [43] = Cytotoxicity against human Caki1 cells after 48 hrs by SRB assay; format: functional; details: CAKI-1, 48 h; method in brief: as §2
# [44] = Cytotoxicity against human NCI-ADR-RES cells after 48 hrs by SRB assay; format: functional; method in brief: as §2
# [45] = tested on: A498; assay: Cytotoxicity against human A498 cells after 48 hrs by SRB assay; format: functional; details: A498, 48 h; method in brief: as §2
# [46] = Cytotoxicity against human OVCAR3 cells after 48 hrs by SRB assay; format: functional; details: OVCAR-3, 48 h; method in brief: as §2
# [47] = tested on: CCRF-CEM; assay: Cytotoxicity against human CCRF-CEM cells after 48 hrs by SRB assay; format: functional; method in brief: as §2
# [48] = tested on: KM12; assay: Cytotoxicity against human KM12 cells after 48 hrs by SRB assay; format: functional; details: KM12, 48 h; method in brief: as §2
# [49] = Cytotoxicity against human Hs 578T cells after 48 hrs by SRB assay; format: functional; method in brief: as §2
# [50] = tested on: ACHN; assay: Cytotoxicity against human ACHN cells after 48 hrs by SRB assay; format: functional; method in brief: as §2
# [51] = Cytotoxicity against human HCC2998 cells after 48 hrs by SRB assay; format: functional; details: HCC 2998, 48 h; method in brief: as §2
# [52] = Cytotoxicity against human UO31 cells after 48 hrs by SRB assay; format: functional; details: UO-31, 48 h; method in brief: as §1
# [53] = tested on: SK-MEL-5; assay: Cytotoxicity against human SK-MEL-5 cells after 48 hrs by SRB assay; format: functional; details: SK-MEL-5, 48 h; method in brief: as §2
# [54] = Cytotoxicity against human PC3 cells after 48 hrs by SRB assay; format: functional; details: PC-3, 48 h; method in brief: as §2
# [55] = tested on: A549; assay: Cytotoxicity against human A549 cells after 48 hrs by SRB assay; format: functional; details: A549, 48 h; method in brief: as §2
# [56] = Cytotoxicity against human RXF393 cells after 48 hrs by SRB assay; format: functional; details: RXF 393, 48 h; method in brief: as §2
smiles,measurement,setting,value
COc1cc(-c2n[nH]nc2-c2cc3ccccc3o2)cc(OC)c1OC,GI50,[1],20 nM
COc1cc(OC)cc(-c2n[nH]nc2-c2c[nH]c3ccccc23)c1,GI50,[2],34 nM
same,GI50,[3],54 nM
same,GI50,[4],76 nM
same,GI50,[5],416 nM
same,GI50,[6],75 nM
same,GI50,[7],55 nM
same,GI50,[8],25 nM
same,GI50,[9],67 nM
same,GI50,[10],2670 nM
same,GI50,[11],31 nM
same,GI50,[12],31 nM
same,GI50,[13],63 nM
same,GI50,[14],56 nM
same,GI50,[15],53 nM
same,GI50,[16],26 nM
same,GI50,[17],31 nM
same,GI50,[18],35 nM
same,GI50,[19],17 nM
same,GI50,[20],38 nM
same,GI50,[21],37 nM
same,GI50,[22],75 nM
same,GI50,[23],47 nM
same,GI50,[24],124 nM
same,GI50,[25],30 nM
same,IC50,[26],13500 nM
same,GI50,[27],31 nM
same,GI50,[28],10 nM
same,GI50,[29],29 nM
same,GI50,[30],> 100000 nM
same,GI50,[31],31 nM
same,GI50,[32],44 nM
same,GI50,[33],33 nM
same,GI50,[34],29 nM
same,GI50,[35],83 nM
same,GI50,[36],70 nM
same,GI50,[37],13 nM
same,GI50,[38],34 nM
same,GI50,[39],35 nM
same,GI50,[40],31 nM
same,GI50,[41],24 nM
same,GI50,[42],69 nM
same,GI50,[43],38 nM
same,GI50,[44],30 nM
same,GI50,[45],33 nM
same,GI50,[46],28 nM
same,GI50,[47],37 nM
same,GI50,[48],45 nM
same,GI50,[49],31 nM
same,GI50,[50],45 nM
same,GI50,[51],251 nM
same,GI50,[52],62 nM
same,GI50,[53],34 nM
same,GI50,[54],38 nM
same,GI50,[55],88 nM
same,GI50,[56],52 nM
